Calls of active or inactive are those of the source. No cut-off for these calls is given here.
How the values were obtained:
Cannabinoid receptor 1 [1] = molecular target: T1, Cannabinoid receptor 1 (Homo sapiens, UniProt P21554); experiment: Displacement of [3H]CP-55940 from human recombinant CB1 receptor expressed in HEK293 cells; format: cell-based
In short: (§1)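 Membranes were from HEK-293 cells overexpressing human CB1 or CB2, with [3H]CP-55,940 as radioligand (Kd 0.18 nM CB1, 0.31 nM CB2). Test compound (1 nM-10 µM) was incubated 90 min at 30 °C. Displaced radioligand was counted by scintillation. Ki came from IC50 via Cheng-Prusoff, with triplicate points; single-concentration screens were run in duplicate.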

Cannabinoid receptor 2 [2] = molecular target: T2, Cannabinoid receptor 2 (Homo sapiens, UniProt P34972); experiment: Displacement of [3H]CP-55940 from human recombinant CB2 receptor expressed in HEK293 cells; format: cell-based; in short: as §1
[3] = molecular target: T3, Fatty-acid amide hydrolase 1 (Rattus norvegicus) (UniProt P97612); experiment: Inhibition of FAAH in rat brain membrane assessed as [14C]anandamide hydrolysis at 50 uM by scintillation counting; format: cell membranes
T3 sequence (whole entry): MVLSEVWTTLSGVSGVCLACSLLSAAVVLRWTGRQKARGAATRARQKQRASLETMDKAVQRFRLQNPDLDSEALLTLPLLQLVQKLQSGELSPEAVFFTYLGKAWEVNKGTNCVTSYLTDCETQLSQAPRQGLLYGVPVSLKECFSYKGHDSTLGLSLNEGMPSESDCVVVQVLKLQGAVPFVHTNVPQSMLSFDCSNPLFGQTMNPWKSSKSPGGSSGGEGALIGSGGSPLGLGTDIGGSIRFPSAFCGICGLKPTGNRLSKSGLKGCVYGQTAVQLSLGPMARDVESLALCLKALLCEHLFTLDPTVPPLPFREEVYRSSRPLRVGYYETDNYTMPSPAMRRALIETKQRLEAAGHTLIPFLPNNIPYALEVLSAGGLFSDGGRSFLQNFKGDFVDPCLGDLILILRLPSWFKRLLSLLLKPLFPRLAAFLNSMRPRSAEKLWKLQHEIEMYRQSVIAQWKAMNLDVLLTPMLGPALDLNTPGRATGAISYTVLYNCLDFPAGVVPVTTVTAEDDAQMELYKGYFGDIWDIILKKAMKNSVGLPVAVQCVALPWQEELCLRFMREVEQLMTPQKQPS
In short: (§2)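 Enzyme source was a rat brain membrane pellet resuspended in 50 mM Tris-HCl, pH 9.0, 70 µg protein per assay. It was incubated with compound (10 or 50 µM) and [14C]anandamide (10000 cpm) for 30 min at 37 °C. After CHCl3/MeOH (1:1) extraction, [14C]ethanolamine in the aqueous phase was counted by scintillation. Points were run in duplicate.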

[4] = molecular target: T3, Fatty-acid amide hydrolase 1 (Rattus norvegicus); experiment: Inhibition of FAAH in rat brain membrane assessed as [14C]anandamide hydrolysis at 10 uM by scintillation counting; format: cell membranes; in short: as §2
Mus musculus [5] = experiment: Antinociceptive activity against formalin-induced nociceptive behavior in C57BL/6 mouse assessed as mean licking time at 200 mg/kg, ip administered 15 mins prior to formalin challenge measured upto 10 mins relative to control; format: functional; conditions: route intraperitoneal
In short: (§3)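 C57BL/6 mice (n = 6-8 per group) were habituated 15-20 min in an observation chamber with mirrors, then given the compound ip at 6 µL/g in PBS/DMSO. Formalin (5%, 20 µL) went into the dorsal left hind paw 15 min later. Licking of the injected paw was summed over 0-10 min (phase 1) and 15-45 min (phase 2) and expressed as % of the vehicle control. Groups were compared by t test.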

Mus musculus [6] = experiment: Antinociceptive activity against formalin-induced nociceptive behavior in C57BL/6 mouse assessed as mean licking time at 200 mg/kg, ip administered 15 mins prior to formalin challenge measured after 15 to 45 mins relative to control; format: functional; conditions: route intraperitoneal; in short: as §3
Cannabinoid receptor 1 [7] = molecular target: T1, Cannabinoid receptor 1; experiment: Displacement of [3H]CP-55940 from human recombinant CB1 receptor expressed in HEK293 cells at 10 uM; format: cell-based
Cannabinoid receptor 2 [8] = molecular target: T2, Cannabinoid receptor 2; experiment: Displacement of [3H]CP-55940 from human recombinant CB2 receptor expressed in HEK293 cells at 10 uM; format: cell-based
[9] = molecular target: Prostaglandin G/H synthase 1 (Homo sapiens, UniProt P23219); experiment: Inhibition of cyclooxygenase 1 in human whole blood assessed as thromboxane B2 level; format: tissue-based
In short: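 Fresh whole blood came from a healthy volunteer free of NSAIDs for 2 weeks. 1 mL aliquots received test agent in DMSO and were left to clot for 1 h at 37 °C. Serum TXB2 was measured by GC-MS/MS, in quadruplicate.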

Mus musculus [10] = experiment: Antinociceptive activity against formalin-induced nociceptive behavior in C57BL/6 mouse assessed as mean licking time at 27.5 mg/kg, ip administered 15 mins prior to formalin challenge measured after 15 to 45 mins relative to control; format: functional; conditions: route intraperitoneal; in short: as §3
Mus musculus [11] = experiment: Antinociceptive activity against formalin-induced nociceptive behavior in C57BL/6 mouse assessed as mean licking time at 55 mg/kg, ip administered 15 mins prior to formalin challenge measured after 15 to 45 mins relative to control; format: functional; conditions: route intraperitoneal; in short: as §3
Mus musculus [12] = experiment: Antinociceptive activity against formalin-induced nociceptive behavior in C57BL/6 mouse assessed as mean licking time at 275 mg/kg, ip administered 15 mins prior to formalin challenge measured after 15 to 45 mins relative to control; format: functional; conditions: route intraperitoneal; in short: as §3
Mus musculus [13] = species on record: Mus musculus; experiment: Toxicity in C57BL/6 mouse assessed as loss of locomotor behavior; format: organism-based; conditions: in vivo
Mus musculus [14] = experiment: Antinociceptive activity against formalin-induced nociceptive behavior in C57BL/6 mouse assessed as mean licking time lat 27.5 mg/kg, ip administered 15 mins prior to formalin challenge measured upto 10 mins relative to control; format: functional; conditions: route intraperitoneal; in short: as §3
Mus musculus [15] = experiment: Antinociceptive activity against formalin-induced nociceptive behavior in C57BL/6 mouse assessed as mean licking time at 55 mg/kg, ip administered 15 mins prior to formalin challenge measured upto 10 mins relative to control; format: functional; conditions: route intraperitoneal; in short: as §3
Mus musculus [16] = experiment: Antinociceptive activity against formalin-induced nociceptive behavior in C57BL/6 mouse assessed as mean licking time at 275 mg/kg, ip administered 15 mins prior to formalin challenge measured upto 10 mins relative to control; format: functional; conditions: route intraperitoneal; in short: as §3
[17] = molecular target: T4, Prostaglandin G/H synthase 2 (Homo sapiens) (UniProt P35354); experiment: Inhibition of cyclooxygenase 2 in human whole blood assessed as prostaglandin E2 level
T4 sequence (whole entry): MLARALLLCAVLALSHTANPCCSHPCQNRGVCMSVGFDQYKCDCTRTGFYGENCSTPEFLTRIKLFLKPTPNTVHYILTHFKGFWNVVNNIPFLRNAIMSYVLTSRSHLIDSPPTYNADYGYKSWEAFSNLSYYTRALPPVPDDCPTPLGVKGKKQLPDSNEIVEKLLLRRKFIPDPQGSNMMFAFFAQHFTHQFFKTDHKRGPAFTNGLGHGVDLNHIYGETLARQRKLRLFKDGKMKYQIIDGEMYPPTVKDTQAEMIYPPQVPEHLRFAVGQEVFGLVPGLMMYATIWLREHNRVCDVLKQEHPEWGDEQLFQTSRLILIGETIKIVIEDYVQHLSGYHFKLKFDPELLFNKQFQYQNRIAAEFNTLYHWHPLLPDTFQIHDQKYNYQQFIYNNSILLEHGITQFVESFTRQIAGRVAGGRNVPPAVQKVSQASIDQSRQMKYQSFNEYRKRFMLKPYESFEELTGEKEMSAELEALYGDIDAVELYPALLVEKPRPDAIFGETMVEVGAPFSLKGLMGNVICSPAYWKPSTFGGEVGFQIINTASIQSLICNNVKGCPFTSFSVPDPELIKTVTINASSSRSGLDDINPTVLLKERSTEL

T1 sequence (P21554 whole entry): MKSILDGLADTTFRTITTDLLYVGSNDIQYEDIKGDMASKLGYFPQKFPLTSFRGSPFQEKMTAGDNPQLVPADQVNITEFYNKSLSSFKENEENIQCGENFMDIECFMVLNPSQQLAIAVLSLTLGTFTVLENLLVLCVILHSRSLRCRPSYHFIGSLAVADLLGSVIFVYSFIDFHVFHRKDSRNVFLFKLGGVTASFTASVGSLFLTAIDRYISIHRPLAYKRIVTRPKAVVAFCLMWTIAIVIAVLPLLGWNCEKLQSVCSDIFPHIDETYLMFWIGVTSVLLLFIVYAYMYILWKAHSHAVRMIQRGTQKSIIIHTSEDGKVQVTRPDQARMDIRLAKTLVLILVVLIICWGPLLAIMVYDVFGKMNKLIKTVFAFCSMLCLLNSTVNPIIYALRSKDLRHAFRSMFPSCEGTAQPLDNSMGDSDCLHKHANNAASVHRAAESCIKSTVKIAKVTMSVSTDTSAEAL
T2 sequence (P34972 whole entry): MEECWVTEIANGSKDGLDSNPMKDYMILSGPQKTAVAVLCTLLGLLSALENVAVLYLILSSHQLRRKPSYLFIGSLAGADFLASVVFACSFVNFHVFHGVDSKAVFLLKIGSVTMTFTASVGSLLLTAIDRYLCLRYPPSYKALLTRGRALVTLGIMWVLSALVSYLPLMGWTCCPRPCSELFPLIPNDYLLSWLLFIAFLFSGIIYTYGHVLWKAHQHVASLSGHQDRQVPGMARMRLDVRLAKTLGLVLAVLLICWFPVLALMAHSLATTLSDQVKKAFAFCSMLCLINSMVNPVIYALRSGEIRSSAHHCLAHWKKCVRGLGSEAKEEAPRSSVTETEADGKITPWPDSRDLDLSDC
Sequence of Prostaglandin G/H synthase 1 (P23219 whole entry): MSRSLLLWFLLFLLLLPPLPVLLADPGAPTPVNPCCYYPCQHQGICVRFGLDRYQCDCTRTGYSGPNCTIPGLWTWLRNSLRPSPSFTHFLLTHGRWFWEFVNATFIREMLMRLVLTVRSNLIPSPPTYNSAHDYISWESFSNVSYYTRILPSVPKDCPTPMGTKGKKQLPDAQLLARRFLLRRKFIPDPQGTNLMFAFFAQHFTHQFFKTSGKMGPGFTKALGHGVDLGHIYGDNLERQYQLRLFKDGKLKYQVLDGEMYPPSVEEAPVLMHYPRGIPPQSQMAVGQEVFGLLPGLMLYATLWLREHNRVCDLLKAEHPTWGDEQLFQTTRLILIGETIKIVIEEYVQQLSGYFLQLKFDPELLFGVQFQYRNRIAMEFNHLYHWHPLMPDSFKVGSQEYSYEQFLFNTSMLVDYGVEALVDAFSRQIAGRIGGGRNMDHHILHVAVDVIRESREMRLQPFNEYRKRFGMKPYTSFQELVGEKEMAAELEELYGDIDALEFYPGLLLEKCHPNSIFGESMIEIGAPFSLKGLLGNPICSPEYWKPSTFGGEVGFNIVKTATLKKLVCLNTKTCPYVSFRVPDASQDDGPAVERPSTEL

SMILES | Ki (Cannabinoid receptor 1 [1]) [nM] | Ki (Cannabinoid receptor 2 [2]) [nM] | inhibition [3] [%] | inhibition [4] [%] | Activity (Mus musculus [5]) [%] | Activity (Mus musculus [6]) [%] | Activity (Cannabinoid receptor 1 [7]) [%] | Activity (Cannabinoid receptor 2 [8]) [%] | Activity [9] | Activity (Mus musculus [10]) [%] | Activity (Mus musculus [11]) [%] | Activity (Mus musculus [12]) [%] | Activity (Mus musculus [13]) | Activity (Mus musculus [14]) [%] | Activity (Mus musculus [15]) [%] | Activity (Mus musculus [16]) [%] | Activity [17]
CCCCC/C=C\C/C=C\C/C=C\C/C=C\CCCC(=O)Nc1ccc(O)c(OC)c1 | 1400 | 1000 | 62 | 23 | – | – | – | – | – | – | – | – | – | – | – | – | –
CC(=O)Nc1ccc(O)cc1 [ACETAMINOPHEN] | – | – | 22 | – | 100 | 47 | 13 | 15 | Active | – | – | – | – | – | – | – | –
CCCCC/C=C\C/C=C\C/C=C\C/C=C\CCCC(=O)Nc1ccc2[nH]ncc2c1 | 300 | 1000 | 2 | 1 | – | – | – | – | – | – | – | – | – | – | – | – | –
CCCCC/C=C\C/C=C\C/C=C\C/C=C\CCCC(=O)Nc1ccc(O)cc1 | 1500 | 1300 | 55 | 15 | – | – | – | – | – | – | – | – | – | – | – | – | –
CC(=O)NCc1ccc(O)cc1 | – | – | 4 | – | – | – | 5 | 7 | inactive | 97 | 71 | 37 | Non-toxic | 227 | 128 | 50 | inactive

Source: ChEMBL document CHEMBL1151744, “New analgesics synthetically derived from the paracetamol metabolite N-(4-hydroxyphenyl)-(5Z,8Z,11Z,14Z)-icosatetra-5,8,11,14-enamide” (J Med Chem, 2008)
